Source: ChEMBL document CHEMBL1136288, “A catch-and-release strategy for the combinatorial synthesis of 4-acylamino-1,3-thiazoles as potential CDK5 inhibitors” (Bioorg Med Chem Lett, 2003)

Experiments:
[1] = target: Cyclin-dependent kinase 2/cyclin A (Homo sapiens, UniProt P24941); assay: Ability to inhibit cyclin-dependent kinase 2-cyclin A.; format: protein-complex assay
Summary of the method: (§1)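 CDK5/GST-p25 was at 0.5 nM and CDK2/GST-cyclin A at 4 nM. Incubated 30 min at 37 °C, stopped with streptavidin SPA beads/EDTA, and counted. IC50 came from a sigmoidal dose-response fit, averaged when repeated.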

[2] = target: T1, Cyclin-dependent kinase 5/CDK5 activator 1 (Homo sapiens, UniProt Q00535); assay: Ability to inhibit Cyclin-dependent kinase 5-p35.; format: protein-complex assay; summary of the method: as §1
[3] = target: T2, Cyclin-dependent kinase 5/CDK5 activator 1 (Homo sapiens) (UniProt Q00535+Q15078); assay: Inhibition of Cyclin-dependent kinase 5-p35nck5a; format: protein-complex assay; settings: concentration not given here; summary of the method: as §1
[4] = target: T2, Cyclin-dependent kinase 5/CDK5 activator 1 (Homo sapiens); assay: Inhibition of Cyclin-dependent kinase 5-p35nck5a at 20 uM; format: protein-complex assay
[5] = Specificity for CDK5 over Cyclin-dependent kinase 2-cyclin A
[6] = target: T1, Cyclin-dependent kinase 5/CDK5 activator 1; assay: Inhibition of Tau Protein Kinase II (TPK II); format: protein-complex assay; summary of the method: as §1

T2 sequence (Q00535 whole entry): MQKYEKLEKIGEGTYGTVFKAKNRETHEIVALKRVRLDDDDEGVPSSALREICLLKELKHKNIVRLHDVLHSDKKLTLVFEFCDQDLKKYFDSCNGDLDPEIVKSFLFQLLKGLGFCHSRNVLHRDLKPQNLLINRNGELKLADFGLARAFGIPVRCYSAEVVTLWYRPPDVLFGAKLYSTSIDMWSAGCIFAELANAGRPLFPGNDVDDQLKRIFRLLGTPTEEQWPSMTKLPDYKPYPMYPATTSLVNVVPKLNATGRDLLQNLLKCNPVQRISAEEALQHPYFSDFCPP
T2 sequence (Q15078 99-307 partner limits assumed): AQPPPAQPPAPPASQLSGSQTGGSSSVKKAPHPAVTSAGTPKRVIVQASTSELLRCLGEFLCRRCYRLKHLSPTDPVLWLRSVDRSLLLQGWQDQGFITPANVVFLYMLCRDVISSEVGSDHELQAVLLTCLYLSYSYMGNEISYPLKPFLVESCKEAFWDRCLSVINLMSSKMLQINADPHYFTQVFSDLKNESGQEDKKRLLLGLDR
T1 sequence (Q00535 whole entry): as the sequence (Q00535 whole entry) above
T1 sequence (Q15078 whole entry, further chain): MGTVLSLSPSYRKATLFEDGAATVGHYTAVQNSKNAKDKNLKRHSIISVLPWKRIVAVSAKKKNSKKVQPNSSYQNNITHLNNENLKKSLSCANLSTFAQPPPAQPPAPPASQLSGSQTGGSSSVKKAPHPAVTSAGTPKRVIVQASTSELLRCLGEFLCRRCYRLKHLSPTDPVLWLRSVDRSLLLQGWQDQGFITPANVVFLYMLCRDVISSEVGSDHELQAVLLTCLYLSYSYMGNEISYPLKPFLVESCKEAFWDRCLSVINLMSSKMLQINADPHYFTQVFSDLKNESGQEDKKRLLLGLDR

SMILES | IC50 [1] | IC50 [2] | further results
O=C(Nc1csc(Cc2c(Cl)cccc2Cl)n1)NN1CCCC1 | 20 µM | 3 µM | 
O=C(Nc1csc(CS(=O)(=O)c2ccccn2)n1)NN1CCOCC1 | 5 µM | 10 µM | 
NNC(=O)Nc1csc(Cc2c(Cl)cccc2Cl)n1 |  | > 100 µM | 
O=C(Nc1csc(-c2ccc(Cl)cc2)n1)NN1CCOCC1 |  | > 100 µM | 
CC(C)(C)ONC(=O)Nc1csc(Cc2c(Cl)cccc2Cl)n1 | 15 µM | 1 µM | 
O=C(NOCc1c(F)c(F)c(F)c(F)c1F)Nc1csc(Cc2c(Cl)cccc2Cl)n1 |  | > 100 µM | 
CCONC(=O)Nc1csc(Cc2c(Cl)cccc2Cl)n1 | 20 µM | 5 µM | 
CN(NC(=O)Nc1csc(Cc2c(Cl)cccc2Cl)n1)c1ccccc1 | 60 µM | 10 µM | 
O=C(Nc1csc(Cc2ccc(Br)cc2)n1)NN1CCOCC1 |  |  | inhibition [3]: 26%
CS(=O)(=O)Cc1nc(NC(=O)NN2CCOCC2)cs1 |  |  | inhibition [3]: 35%
C=CCONC(=O)Nc1csc(Cc2c(Cl)cccc2Cl)n1 | 40 µM | 6 µM | 
O=C(Nc1csc(CSc2ccccc2)n1)NN1CCOCC1 | 30 µM | 30 µM | 
O=C(Nc1csc(Cc2c(Cl)cccc2Cl)n1)NN1CCCCC1 | 30 µM | 6 µM | 
CCc1nc(NC(=O)NN2CCOCC2)cs1 |  | > 100 µM | 
Cc1ccc(-c2nc(NC(=O)NN3CCOCC3)cs2)cc1 |  | > 100 µM | 
Cc1cccc(-c2nc(NC(=O)NN3CCOCC3)cs2)c1 | 20 µM | 30 µM | 
O=C(Nc1csc(-c2cccs2)n1)NN1CCOCC1 | 10 µM | 30 µM | 
O=C(Nc1csc(Cc2ccccc2)n1)NN1CCOCC1 | > 100 µM | 55 µM | 
Cc1cccc(-c2nc(NC(=O)NOc3ccccc3)cs2)c1 | > 100 µM | 16 µM | 
CN(C)NC(=O)Nc1csc(Cc2c(Cl)cccc2Cl)n1 | 10 µM | 4 µM | 

SMILES | IC50 [1] | IC50 [2] | further results
O=C(Nc1csc(Cc2c(Cl)cccc2Cl)n1)NN1CCCCCC1 | 70 µM | 10 µM | 
O=C(NOc1ccccc1)Nc1csc(Cc2ccccc2)n1 | > 100 µM | 20 µM | 
CS(=O)(=O)Cc1nc(NC(=O)NOc2ccccc2)cs1 | 90 µM | 6 µM | 
COc1ccc(OCc2nc(NC(=O)NN3CCOCC3)cs2)cc1 | 20 µM | 30 µM | 
O=C(Nc1csc(Cc2ccccc2Cl)n1)NN1CCOCC1 |  |  | inhibition [3]: 30%
O=C(NOC1CCCCO1)Nc1csc(Cc2c(Cl)cccc2Cl)n1 (stereo unspecified) | 90 µM | 3 µM | 
O=C(Nc1csc(Cc2c(Cl)cccc2Cl)n1)NN(Cc1ccccc1)Cc1ccccc1 |  | > 100 µM | 
CNN(C)C(=O)Nc1csc(Cc2c(Cl)cccc2Cl)n1 |  | > 100 µM | 
O=C(Nc1csc(-c2ccccc2)n1)NN1CCOCC1 | 6 µM | 9 µM | 
O=C(NOCc1ccccc1)Nc1csc(Cc2c(Cl)cccc2Cl)n1 |  |  | inhibition [4]: 40%
O=C(Nc1csc(COc2ccccc2)n1)NN1CCOCC1 | > 100 µM | 80 µM | 
COC[C@H]1CCCN1NC(=O)Nc1csc(Cc2c(Cl)cccc2Cl)n1 |  | > 100 µM | 
O=C(NOc1ccccc1)Nc1csc(Cc2c(Cl)cccc2Cl)n1 | > 100 µM | 0.9 µM | 
CNNC(=O)Nc1csc(Cc2c(Cl)cccc2Cl)n1 |  | > 100 µM | 
O=C(NOc1ccccc1)Nc1csc(-c2ccccc2)n1 | 35 µM | 8 µM | 
CONC(=O)Nc1csc(Cc2c(Cl)cccc2Cl)n1 | > 100 µM | 9 µM | 
O=C(Nc1csc(Cc2c(Cl)cccc2Cl)n1)NN1CCOCC1 | 10 µM | 1 µM | IC50 [5]: 10 µM; Ki [6]: 0.5 µM
O=C(NNc1ccccc1)Nc1csc(Cc2c(Cl)cccc2Cl)n1 |  | > 100 µM | 
O=C(Nc1csc(-c2ccccc2Cl)n1)NN1CCOCC1 | 10 µM | 30 µM | 
